# According to ChEMBL document CHEMBL1128394, “Hydroxamic acids as potent inhibitors of endothelin-converting enzyme from human bronchiolar smooth muscle” (J Med Chem, 1995):
# Values joined by “and” are separate entries in the source; they are usually repeats but may differ in a detail not shown here. Identical values can stand only once. Residues, ends and D or L forms follow the SMILES beside them. *: point of attachment. Cbz = O=C(OCc1ccccc1)*; NHOH = ON*
# What was measured:
# [1] = target: T1, Endothelin-converting enzyme 1 (Homo sapiens, UniProt P42892); assay: Inhibitory activity against human bronchiolar smooth muscle Endothelin-converting enzyme 1; format: tissue-based, Muscle tissue
# T1 sequence (P42892 whole entry): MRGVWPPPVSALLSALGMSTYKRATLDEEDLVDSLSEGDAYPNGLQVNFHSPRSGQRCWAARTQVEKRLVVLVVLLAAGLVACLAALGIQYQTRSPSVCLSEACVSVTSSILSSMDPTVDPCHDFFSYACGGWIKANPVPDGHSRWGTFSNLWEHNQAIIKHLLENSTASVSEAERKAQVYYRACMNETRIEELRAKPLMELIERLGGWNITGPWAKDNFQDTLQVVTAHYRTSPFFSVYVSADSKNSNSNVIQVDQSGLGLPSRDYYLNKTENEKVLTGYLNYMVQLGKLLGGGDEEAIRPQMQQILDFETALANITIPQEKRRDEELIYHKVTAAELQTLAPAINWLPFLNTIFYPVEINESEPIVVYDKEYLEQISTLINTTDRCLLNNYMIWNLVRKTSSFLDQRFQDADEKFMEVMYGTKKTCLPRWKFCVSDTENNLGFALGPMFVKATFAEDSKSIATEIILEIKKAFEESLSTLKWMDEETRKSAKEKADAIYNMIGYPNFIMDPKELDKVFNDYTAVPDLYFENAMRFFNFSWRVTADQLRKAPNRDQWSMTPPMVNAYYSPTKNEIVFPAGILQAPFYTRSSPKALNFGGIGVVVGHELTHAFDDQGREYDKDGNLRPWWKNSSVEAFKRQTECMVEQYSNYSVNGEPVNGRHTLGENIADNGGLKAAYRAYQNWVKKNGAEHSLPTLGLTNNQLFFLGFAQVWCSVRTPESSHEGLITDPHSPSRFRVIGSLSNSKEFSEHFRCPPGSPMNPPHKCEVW
# In short: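 Enzyme purified from cultured human bronchiolar smooth muscle cell membranes (octyl glucoside solubilization, ion exchange, gel filtration). Preincubated 30 min at 37 °C with inhibitor (in DMSO), then 3 μM human big ET-1 (final) added. Run 4–5 h at 37 °C in 50 mM Na-MOPS pH 7.2, 150 mM NaCl, 30 μM CaCl2, amastatin, PMSF. Stopped with EDTA. ET-1 quantified by reverse-phase HPLC with fluorescence.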
# Neprilysin [2] = target: T2, Neprilysin (Oryctolagus cuniculus, UniProt P08049); assay: Inhibitory activity against Leu-enkeph of Neutral endopeptidase
# T2 sequence (P08049 whole entry): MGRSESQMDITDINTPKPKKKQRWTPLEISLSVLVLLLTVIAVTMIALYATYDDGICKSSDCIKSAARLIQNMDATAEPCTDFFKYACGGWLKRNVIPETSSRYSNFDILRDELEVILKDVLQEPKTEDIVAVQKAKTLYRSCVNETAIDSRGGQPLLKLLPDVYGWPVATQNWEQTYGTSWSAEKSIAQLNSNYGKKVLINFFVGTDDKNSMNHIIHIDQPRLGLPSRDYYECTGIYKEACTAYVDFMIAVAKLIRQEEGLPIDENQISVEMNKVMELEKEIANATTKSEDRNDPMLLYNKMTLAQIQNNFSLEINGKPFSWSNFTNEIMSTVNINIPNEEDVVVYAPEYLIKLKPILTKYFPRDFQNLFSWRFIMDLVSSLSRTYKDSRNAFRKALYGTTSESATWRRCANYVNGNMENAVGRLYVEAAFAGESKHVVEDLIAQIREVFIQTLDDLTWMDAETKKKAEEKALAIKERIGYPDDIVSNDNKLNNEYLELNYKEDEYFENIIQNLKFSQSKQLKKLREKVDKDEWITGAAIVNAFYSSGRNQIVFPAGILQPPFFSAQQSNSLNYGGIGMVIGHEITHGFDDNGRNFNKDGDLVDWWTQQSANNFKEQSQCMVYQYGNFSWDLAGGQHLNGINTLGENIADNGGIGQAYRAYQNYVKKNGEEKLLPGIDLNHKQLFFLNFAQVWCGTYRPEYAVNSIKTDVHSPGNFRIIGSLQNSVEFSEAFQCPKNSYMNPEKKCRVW
# In short: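 Soluble rabbit kidney neutral endopeptidase preincubated 15 min with inhibitor. Tritiated [Leu]enkephalin as substrate. Reaction ran 10 min at 20 °C in 50 mM Tris-Cl pH 7.5.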
# Neprilysin [3] = target: T2, Neprilysin; assay: Inhibitory activity against big ET-1 of Neutral endopeptidase
# In short: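 Soluble rabbit kidney neutral endopeptidase, run under the same conditions as the ECE assay: 30 min inhibitor preincubation at 37 °C, 3 μM human big ET-1, 4–5 h at 37 °C, pH 7.2 Na-MOPS buffer with NaCl and CaCl2. ET-1 formed was measured by reverse-phase HPLC with fluorescence detection. IC50 by least-squares curve fit.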
# Thermolysin = target: T3, Thermolysin (Bacillus thermoproteolyticus, UniProt P00800); assay: Inhibitory activity against thermolysin with 0.5 uM [Leu5]-enkephalin (NEN)
# T3 sequence (P00800 whole entry): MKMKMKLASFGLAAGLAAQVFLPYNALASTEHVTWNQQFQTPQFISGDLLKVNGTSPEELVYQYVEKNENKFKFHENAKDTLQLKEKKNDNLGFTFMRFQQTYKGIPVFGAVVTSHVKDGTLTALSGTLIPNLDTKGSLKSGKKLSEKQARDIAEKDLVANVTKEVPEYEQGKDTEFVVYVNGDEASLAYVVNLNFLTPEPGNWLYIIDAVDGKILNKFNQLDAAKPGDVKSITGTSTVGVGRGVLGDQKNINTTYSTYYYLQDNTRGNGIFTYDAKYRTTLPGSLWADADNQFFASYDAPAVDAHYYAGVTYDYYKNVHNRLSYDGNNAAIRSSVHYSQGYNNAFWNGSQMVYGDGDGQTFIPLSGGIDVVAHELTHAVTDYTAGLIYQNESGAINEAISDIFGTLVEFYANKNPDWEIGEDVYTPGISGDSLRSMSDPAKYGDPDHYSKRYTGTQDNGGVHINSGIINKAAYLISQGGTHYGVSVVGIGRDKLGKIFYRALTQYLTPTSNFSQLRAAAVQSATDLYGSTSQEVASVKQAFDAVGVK
# In short: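 Thermolysin preincubated 15 min with inhibitor. Substrate 0.5 μM [3,5-3H-Tyr1][Leu]enkephalin. Reaction ran 10 min at 20 °C in 50 mM Tris-Cl pH 7.5.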
Structure (SMILES),IC50 [1],IC50 (Neprilysin [2]),IC50 (Neprilysin [3]),IC50 (Thermolysin)
CC(C)C[C@H](C(=O)NO)C(=O)N[C@@H](C)C(=O)NCC(N)=O,11 nM,2 nM,40 nM,175 nM
CC(C)CC(C(=O)NO)C(=O)NC(Cc1c[nH]c2ccccc12)C(=O)O (stereo not given),0.25 nM,0.03 nM,0.07 nM,5 nM
CC(C)CC(C(=O)NO)C(=O)NC(Cc1c[nH]c2ccccc12)C(N)=O (stereo not given),4.8 nM,2 nM,7 nM,2 nM
CC(C)C(CC(=O)NOCc1ccccc1)C(=O)NC(CC(N)=O)C(N)=O (stereo not given),> 10000 nM,,,
CC(C)C(C(=O)NO)C(=O)NC(CC(N)=O)C(=O)O (stereo not given),3 nM,1 nM,20 nM,
CC(C)C(C(=O)NO)C(=O)NC(Cc1c[nH]c2ccccc12)C(N)=O (stereo not given),1.2 nM,2 nM,3 nM,9 nM
CC(C)C(CNO)C(=O)NC(Cc1c[nH]c2ccccc12)C(=O)O (stereo not given),500 nM,950 nM,1000 nM,
CC(C)C(C(=O)NO)C(=O)NCCC(=O)O (stereo not given),0.01 nM,2 nM,1 nM,1900 nM
CC(C)C(CC(N)=O)C(=O)NCCC(=O)O (stereo not given),6500 nM,,,
O=C(O)CCNC(=O)CC(=O)NO,3000 nM,,,
CC(C)C(C(=O)NO)C(=O)NC(Cc1c[nH]c2ccccc12)C(=O)O (stereo not given),0.2 nM,0.4 nM,0.03 nM,5 nM
CC(C)C(C(=O)NO)C(=O)NCC(=O)O (stereo not given),6.8 nM,3 nM,8 nM,
CC(C)C(CC(=O)NO)C(=O)NC(CC(N)=O)C(=O)O (stereo not given),150 nM,170 nM,750 nM,
CC(C)CC(C(=O)NOCc1ccccc1)C(=O)NC(Cc1c[nH]c2ccccc12)C(N)=O (stereo not given),10000 nM,,,
CC(C)C(CC(=O)NO)C(=O)NC(Cc1c[nH]c2ccccc12)C(=O)O (stereo not given),17 nM and 40 nM,5 nM and 18 nM,30 nM and 40 nM,2000 nM
CC(C)C(CC(=O)NO)C(=O)NC(CC(N)=O)C(N)=O (stereo not given),3000 nM,,,
CC(C)C(CC(=O)NO)C(=O)NCCC(=O)O (stereo not given),190 nM,30 nM,270 nM,
CC(C)C[C@H](NC(=O)[C@@H]1CCCN1C(=O)OCc1ccccc1)C(=O)NCC(=O)NO (Cbz-Pro-Leu-Gly-{NHOH}),33000 nM,,2300 nM,
CCCCC[C@H](CC(=O)NO)C(=O)N[C@H](C(=O)N1CCC[C@H]1CO)C(C)C [ACTINONIN],4000 nM,,8200 nM,
C[C@H](NC(=O)[C@@H](CC(=O)NO)Cc1ccccc1)C(=O)O [KELATORPHAN],8 nM,1 nM,8 nM,3 nM
CC(C)C[C@H](NP(=O)(O)O[C@@H]1O[C@@H](C)[C@H](O)[C@@H](O)[C@H]1O)C(=O)N[C@@H](Cc1c[nH]c2ccccc12)C(=O)O [PHOSPHORAMIDON],,6 nM,2 nM,33 nM
O=C(O)CNC(=O)C(CS)Cc1ccccc1 (stereo not given) [THIORPHAN],8 nM,,,
